Results reported in ChEMBL document CHEMBL1135734, “Side-chain lactam-bridge conformational constraints differentiate the activities of salmon and human calcitonins and reveal a new design concept for potent calcitonin analogues” (J Med Chem, 2002).
Positions of bridges follow the written chain, without caps; N, C: chain ends. Non-standard residues stand in square brackets, D forms with d. Residues, ends and D or L forms follow the SMILES beside them. Nle = CCCC[C@H](N)C(=O)O; Orn = NCCC[C@H](N)C(=O)O

Key:
[1] = target: T1, Calcitonin receptor (Rattus norvegicus) (UniProt P32214); assay: Affinity for calcitonin receptor of rat brain relative to [125I]-salmon calcitonin
T1 sequence (whole entry): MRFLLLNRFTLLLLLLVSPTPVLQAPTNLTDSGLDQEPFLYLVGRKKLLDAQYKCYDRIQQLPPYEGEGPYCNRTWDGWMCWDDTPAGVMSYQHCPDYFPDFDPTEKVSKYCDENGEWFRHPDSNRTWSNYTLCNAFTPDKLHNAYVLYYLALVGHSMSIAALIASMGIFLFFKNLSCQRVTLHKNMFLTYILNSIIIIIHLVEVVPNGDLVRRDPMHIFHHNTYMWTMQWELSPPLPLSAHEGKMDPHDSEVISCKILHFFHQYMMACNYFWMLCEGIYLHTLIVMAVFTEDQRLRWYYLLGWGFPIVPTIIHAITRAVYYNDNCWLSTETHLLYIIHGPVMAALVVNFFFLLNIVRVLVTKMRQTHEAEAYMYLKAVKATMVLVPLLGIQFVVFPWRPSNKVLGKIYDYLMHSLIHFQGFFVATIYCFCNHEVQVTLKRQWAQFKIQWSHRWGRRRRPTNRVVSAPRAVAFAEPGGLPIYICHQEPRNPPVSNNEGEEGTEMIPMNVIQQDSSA
Outline: (§1)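 Male Sprague–Dawley rat (250–350 g) brain membranes (~0.63 mg protein/tube) were shaken on ice for 30 min with 10 pM final [125I-Tyr22]sCT and competitor in 50 mM Tris-HCl pH 7.4 with 34 μM bacitracin. Tubes were centrifuged and the pellets washed, SDS-solubilized and scintillation counted. Nonspecific binding was taken with 1 μM sCT. IC50 came from probit analysis, and relative affinity set sCT = 100%.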

[2] = target: T2, Calcitonin receptor (Homo sapiens) (UniProt P30988)
T2 sequence (whole entry): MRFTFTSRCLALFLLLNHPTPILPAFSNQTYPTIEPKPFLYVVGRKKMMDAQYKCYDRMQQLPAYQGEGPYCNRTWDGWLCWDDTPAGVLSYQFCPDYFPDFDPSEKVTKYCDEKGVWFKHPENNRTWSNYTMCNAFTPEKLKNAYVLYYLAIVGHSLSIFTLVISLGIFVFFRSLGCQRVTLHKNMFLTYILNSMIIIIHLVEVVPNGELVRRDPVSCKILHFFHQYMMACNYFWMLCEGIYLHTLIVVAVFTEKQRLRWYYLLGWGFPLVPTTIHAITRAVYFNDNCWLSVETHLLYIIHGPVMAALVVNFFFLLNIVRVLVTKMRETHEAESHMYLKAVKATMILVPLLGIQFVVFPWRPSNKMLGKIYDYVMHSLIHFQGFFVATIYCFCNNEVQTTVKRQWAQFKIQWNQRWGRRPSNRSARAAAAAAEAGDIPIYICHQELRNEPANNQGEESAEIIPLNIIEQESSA

Calcitonin receptor [3] = target: T3, Calcitonin receptor (Homo sapiens, UniProt P30988); assay: Inhibition of [125I]-salmon calcitonin (sCT) binding to human calcitonin receptor I1 expressed in HEK293 cells; format: cell-based
T3 sequence (P30988 whole entry): T2 sequence (whole entry)

Calcitonin receptor [4] = target: T4, Calcitonin receptor (Rattus norvegicus, UniProt P32214); assay: Displacement of [125I]-salmon calcitonin (sCT) from calcitonin receptor of rat brain; outline: as §1
T4 sequence (P32214 whole entry): T1 sequence (whole entry)

| Relative affinity [1] | ED50 [2] | Ki (Calcitonin receptor [3]; hek293) | IC50 (Calcitonin receptor [4]) | Compound | Ki (Calcitonin receptor [3]) |
| --- | --- | --- | --- | --- | --- |
| 150 | 0.053 nM | – | – | CC(C)C[C@H](NC(=O)[C@H](CCCCN)NC(=O)CNC(=O)[C@H](CC(C)C)NC(=O)[C@@H](NC(=O)[C@H](CS)NC(=O)[C@@H](NC(=O)[C@H](CO)NC(=O)[C@H](CC(C)C)NC(=O)[C@H](CC(N)=O)NC(=O)[C@H](CO)NC(=O)[C@@H](N)CS)[C@@H](C)O)C(C)C)C(=O)N[C@@H](CO)C(=O)N[C@@H](CCC(N)=O)C(=O)N[C@@H](CCC(=O)O)C(=O)N[C@@H](CC(C)C)C(=O)N[C@H]1CC(=O)NCCC[C@@H](C(=O)N[C@@H](Cc2ccc(O)cc2)C(=O)N2CCC[C@@H]2C(=O)N[C@@H](CCCN=C(N)N)C(=O)N[C@H](C(=O)N[C@@H](CC(N)=O)C(=O)N[C@H](C(=O)NCC(=O)N[C@@H](CO)C(=O)NCC(=O)N[C@H](C(=O)N2CCC[C@@H]2C(N)=O)[C@@H](C)O)[C@@H](C)O)[C@@H](C)O)NC(=O)[C@H](Cc2cn(N)cn2)NC(=O)[C@H](CC(C)C)NC(=O)[C@H](CCCCN)NC1=O | – |
| – | – | 0.069 nM | 0.249 nM | CC(C)C[C@H](NC(=O)[C@H](CCCCN)NC(=O)CNC(=O)[C@H](CC(C)C)NC(=O)[C@@H](NC(=O)[C@H](CS)NC(=O)[C@@H](NC(=O)[C@H](CO)NC(=O)[C@H](CC(C)C)NC(=O)[C@H](CC(N)=O)NC(=O)[C@H](CO)NC(=O)[C@@H](N)CS)[C@@H](C)O)C(C)C)C(=O)N[C@@H](CO)C(=O)N[C@@H](CCC(N)=O)C(=O)N[C@@H](CCC(=O)O)C(=O)N[C@@H](CC(C)C)C(=O)N[C@H]1CC(=O)NCCC[C@@H](C(=O)N[C@@H](Cc2ccc(O)cc2)C(=O)N2CCC[C@H]2C(=O)N[C@@H](CCCN=C(N)N)C(=O)N[C@H](C(=O)N[C@@H](CC(N)=O)C(=O)N[C@H](C(=O)NCC(=O)N[C@@H](CO)C(=O)NCC(=O)N[C@H](C(=O)N2CCC[C@H]2C(N)=O)[C@@H](C)O)[C@@H](C)O)[C@@H](C)O)NC(=O)[C@H](Cc2c[nH]cn2)NC(=O)[C@H](CC(C)C)NC(=O)[C@H](CCCCN)NC1=O (H-CSNLSTCVLGKLSQELDKLH[Orn]YPRTNTGSGTP-NH2; lactam 17-21) | – |
| – | – | 0.023 nM | 0.326 nM | CC(C)C[C@H](NC(=O)[C@H](CCCCN)NC(=O)CNC(=O)[C@H](CC(C)C)NC(=O)[C@@H](NC(=O)[C@H](CS)NC(=O)[C@@H](NC(=O)[C@H](CO)NC(=O)[C@H](CC(C)C)NC(=O)[C@H](CC(N)=O)NC(=O)[C@H](CO)NC(=O)[C@@H](N)CS)[C@@H](C)O)C(C)C)C(=O)N[C@@H](CO)C(=O)N[C@@H](CCC(N)=O)C(=O)N[C@@H](CCC(=O)O)C(=O)N[C@@H](CC(C)C)C(=O)N[C@H]1CC(=O)NCCC[C@@H](C(=O)N[C@@H](Cc2ccc(O)cc2)C(=O)N2CCC[C@H]2C(=O)N[C@@H](CCCN=C(N)N)C(=O)N[C@H](C(=O)N[C@@H](CC(N)=O)C(=O)N[C@H](C(=O)NCC(=O)N[C@@H](CO)C(=O)NCC(=O)N[C@H](C(=O)N2CCC[C@H]2C(N)=O)[C@@H](C)O)[C@@H](C)O)[C@@H](C)O)NC(=O)[C@H](CCC(N)=O)NC(=O)[C@H](CC(C)C)NC(=O)[C@H](CCCCN)NC1=O | – |
| – | – | 0.069 nM | 0.408 nM | CCCC[C@H](NC(=O)[C@H](Cc1c[nH]cn1)NC(=O)[C@H](CC(C)C)NC(=O)[C@H](CCCCN)NC(=O)[C@H](CC(N)=O)NC(=O)[C@H](CC(C)C)NC(=O)[C@H](CCC(=O)O)NC(=O)[C@H](CCC(N)=O)NC(=O)[C@H](CO)NC(=O)[C@H](CC(C)C)NC(=O)[C@H](CCCCN)NC(=O)CNC(=O)[C@H](CC(C)C)NC(=O)[C@@H](NC(=O)[C@@H]1CSSC[C@H](N)C(=O)N[C@@H](CO)C(=O)N[C@@H](CC(N)=O)C(=O)N[C@@H](CC(C)C)C(=O)N[C@@H](CO)C(=O)N[C@@H]([C@@H](C)O)C(=O)N1)C(C)C)C(=O)N[C@@H](Cc1ccc(O)cc1)C(=O)N1CCC[C@H]1C(=O)N[C@@H](CCCN=C(N)N)C(=O)N[C@H](C(=O)N[C@@H](CC(N)=O)C(=O)N[C@H](C(=O)NCC(=O)N[C@@H](CO)C(=O)NCC(=O)N[C@H](C(=O)N1CCC[C@H]1C(N)=O)[C@@H](C)O)[C@@H](C)O)[C@@H](C)O (H-CSNLSTCVLGKLSQELNKLH[Nle]YPRTNTGSGTP-NH2; disulfide 1-7) | – |

Second part, the molecule before the results:

| Compound | Relative affinity [1] | ED50 [2] | Ki (Calcitonin receptor [3]; hek293) | IC50 (Calcitonin receptor [4]) | Ki (Calcitonin receptor [3]) |
| --- | --- | --- | --- | --- | --- |
| CC[C@H](C)[C@H](NC(=O)[C@H](C)NC(=O)[C@@H](NC(=O)[C@H](CCC(N)=O)NC(=O)[C@H]1CCCN1C(=O)[C@H](Cc1ccccc1)NC(=O)[C@@H](N[C@@H](Cc1c[nH]cn1)C(=O)N1CCC[C@H]1C(=O)[C@H](CCCCN)NC(=O)[C@H](CC(N)=O)NC(=O)[C@H](Cc1ccccc1)NC(=O)[C@H](CC(=O)O)NC(=O)[C@H](CCC(N)=O)NC(=O)[C@@H](NC(=O)[C@H](Cc1ccc(O)cc1)NC(=O)[C@@H](NC(=O)CNC(=O)[C@H](CC(C)C)NC(=O)[C@H](CCSC)NC(=O)[C@H](CS)NC(=O)[C@@H](NC(=O)[C@H](CO)NC(=O)[C@H](CC(C)C)NC(=O)[C@H](CC(N)=O)NC(=O)CNC(=O)[C@@H](N)CS)[C@@H](C)O)[C@@H](C)O)[C@@H](C)O)[C@@H](C)O)[C@@H](C)O)C(=O)NCC(=O)N[C@H](C(=O)NCC(=O)N[C@@H](C)C(=O)N1CCC[C@@H]1C(N)=O)C(C)C | < 0.0075 | 22 nM | – | – | – |
| CCCC[C@H](NC(=O)[C@H](Cc1c[nH]cn1)NC(=O)[C@H](CC(C)C)NC(=O)[C@H](CCCCN)NC(=O)[C@H](CC(N)=O)NC(=O)[C@H](CC(C)C)NC(=O)[C@H](CCC(=O)O)NC(=O)[C@H](CCC(N)=O)NC(=O)[C@H](CO)NC(=O)[C@H](CC(C)C)NC(=O)[C@H](CCCCN)NC(=O)CNC(=O)[C@H](CC(C)C)NC(=O)[C@@H](NC(=O)[C@H](CS)NC(=O)[C@@H](NC(=O)[C@H](CO)NC(=O)[C@H](CC(C)C)NC(=O)[C@H](CC(N)=O)NC(=O)[C@H](CO)NC(=O)[C@@H](N)CS)[C@@H](C)O)C(C)C)C(=O)N[C@@H](Cc1ccc(O)cc1)C(=O)N1CCC[C@@H]1C(=O)N[C@@H](CCCN=C(N)N)C(=O)N[C@H](C(=O)N[C@@H](CC(N)=O)C(=O)N[C@H](C(=O)NCC(=O)N[C@@H](CO)C(=O)NCC(=O)N[C@H](C(=O)N1CCC[C@@H]1C(N)=O)[C@@H](C)O)[C@@H](C)O)[C@@H](C)O | 92 | 0.046 nM | – | – | – |
| CC[C@H](C)[C@H](NC(=O)[C@H](C)NC(=O)[C@@H](NC(=O)[C@H](CCC(N)=O)NC(=O)[C@@H]1CCCN1C(=O)[C@H](Cc1ccccc1)NC(=O)[C@@H]1CCCCNC(=O)C[C@H](NC(=O)[C@H](Cc2ccccc2)NC(=O)[C@H](CC(=O)O)NC(=O)[C@H](CCC(N)=O)NC(=O)[C@@H](NC(=O)[C@H](Cc2ccc(O)cc2)NC(=O)[C@@H](NC(=O)CNC(=O)[C@H](CC(C)C)NC(=O)[C@H](CCSC)NC(=O)[C@@H]2CSSC[C@H](N)C(=O)NCC(=O)N[C@@H](CC(N)=O)C(=O)N[C@@H](CC(C)C)C(=O)N[C@@H](CO)C(=O)N[C@@H]([C@@H](C)O)C(=O)N2)[C@@H](C)O)[C@@H](C)O)C(=O)N[C@@H](CCCCN)C(=O)N[C@@H](Cc2ccccc2)C(=O)N[C@@H](Cc2cnc[nH]2)C(=O)N1)[C@@H](C)O)C(=O)NCC(=O)N[C@H](C(=O)NCC(=O)N[C@@H](C)C(=O)N1CCC[C@H]1C(N)=O)C(C)C (H-CGNLSTCMLGTYTQDFDKFHKFPQTAIGVGAP-NH2; disulfide 1-7; lactam 17-21) | – | – | 195 nM | 60 nM | – |
| CC(C)C[C@H](NC(=O)[C@H](CCCCN)NC(=O)CNC(=O)[C@H](CC(C)C)NC(=O)[C@@H](NC(=O)[C@@H]1CSSC[C@H](N)C(=O)N[C@@H](CO)C(=O)N[C@@H](CC(N)=O)C(=O)N[C@@H](CC(C)C)C(=O)N[C@@H](CO)C(=O)N[C@@H]([C@@H](C)O)C(=O)N1)C(C)C)C(=O)N[C@@H](CO)C(=O)N[C@@H](CCC(N)=O)C(=O)N[C@@H](CCC(=O)O)C(=O)N[C@@H](CC(C)C)C(=O)N[C@@H](Cc1c[nH]cn1)C(=O)N[C@@H](CCCCN)C(=O)N[C@@H](CC(C)C)C(=O)N[C@@H](CCC(N)=O)C(=O)N[C@H](C(=O)N[C@@H](Cc1ccc(O)cc1)C(=O)N1CCC[C@H]1C(=O)N[C@@H](CCCNC(=N)N)C(=O)N[C@H](C(=O)N[C@@H](CC(N)=O)C(=O)N[C@H](C(=O)NCC(=O)N[C@@H](CO)C(=O)NCC(=O)N[C@H](C(=O)N1CCC[C@H]1C(N)=O)[C@@H](C)O)[C@@H](C)O)[C@@H](C)O)[C@@H](C)O | – | – | – | 0.377 nM | […] |
